This note sets out measurements from ChEMBL document CHEMBL3769308, “Melanin-Concentrating Hormone Receptor 1 Antagonists Lacking an Aliphatic Amine: Synthesis and Structure-Activity Relationships of Novel 1-(Imidazo[1,2-a]pyridin-6-yl)pyridin-2(1H)-one Derivatives” (J Med Chem, 2016).

Some results are limits rather than exact numbers.

Data set [1] addresses T1, Melanin-concentrating hormone receptor 1 (Homo sapiens, UniProt Q99705). In words: Displacement of [125I]-MCH (4 to19 residues) from human MCHR1 expressed in CHO cell membranes after 1 hr by liquid scintillation counting analysis. The method, boiled down: (§1)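 Membranes from MCHR1-expressing CHO cells, homogenized in NaHCO3/EDTA with protease inhibitors, 100000g pellet held at 2 mg/mL protein in 20 mM Tris-HCl pH 7.5, 5 mM EDTA, protease inhibitors.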

Data set [2] concerns the target Melanin-concentrating hormone receptor 1 (Rattus norvegicus, UniProt P97639). In words: Displacement of [125I]-MCH (4 to 19 residues) from rat MCHR1 expressed in CHO cell membranes after 1 hr by liquid scintillation counting analysis. The method, boiled down:
as §1
On the technique in general: In a radioligand displacement assay an active substance lowers the binding of a labelled ligand.

Data set [3] concerns the target T1, Melanin-concentrating hormone receptor 1. It is filed as functional, cell-based, CHO.
A short description of data set [4]: Lipophilicity, log D of the compound at pH 7.4. The data set is classed as physicochemical. The note with it: buffer. The method, boiled down:
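Chromatographic HPLC method with UV detection, estimating octanol/buffer partition at pH 7.4.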

Melanin-concentrating hormone receptor 1 (Rattus norvegicus, UniProt P97639), sequence (P97639 whole entry, the tested form may be a part): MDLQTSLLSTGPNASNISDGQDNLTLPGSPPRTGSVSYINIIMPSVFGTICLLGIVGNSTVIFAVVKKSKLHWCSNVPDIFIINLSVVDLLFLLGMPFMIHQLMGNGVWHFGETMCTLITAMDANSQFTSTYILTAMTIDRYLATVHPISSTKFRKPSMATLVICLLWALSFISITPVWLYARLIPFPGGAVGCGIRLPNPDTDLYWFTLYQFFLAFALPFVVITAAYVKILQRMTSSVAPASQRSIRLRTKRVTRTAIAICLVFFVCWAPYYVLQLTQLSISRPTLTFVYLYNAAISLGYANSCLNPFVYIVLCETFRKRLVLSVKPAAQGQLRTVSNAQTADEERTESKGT
T1 sequence (Q99705 whole entry, the tested form may be a part): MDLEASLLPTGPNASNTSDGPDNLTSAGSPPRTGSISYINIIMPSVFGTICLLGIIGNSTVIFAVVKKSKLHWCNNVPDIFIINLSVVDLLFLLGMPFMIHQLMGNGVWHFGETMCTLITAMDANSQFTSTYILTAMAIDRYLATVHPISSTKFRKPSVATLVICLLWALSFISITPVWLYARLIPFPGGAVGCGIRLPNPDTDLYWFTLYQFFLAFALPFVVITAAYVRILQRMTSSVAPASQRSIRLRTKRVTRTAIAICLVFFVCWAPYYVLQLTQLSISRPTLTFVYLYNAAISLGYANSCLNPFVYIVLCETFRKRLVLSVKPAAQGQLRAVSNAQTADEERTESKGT

For `Cc1c(C2CC2)nc2ccc(-n3ccc(OCc4ccncc4)cc3=O)cn12`, the IC50 in data set [1] and in data set [2] was over 1 µM in each case.

For the compound `Cc1c(C#N)nc2ccc(-n3ccc(OCc4ccc(F)cc4)cc3=O)cn12`, the half-inhibitory concentration (IC50) in data set [1] and in data set [2] was over 1 µM in each case.

With `Cc1c(CO)nc2ccc(-n3ccc(OCc4ccc(F)cc4)cc3=O)cn12`, the half-inhibitory concentration (IC50) in data set [1] and in data set [2] was over 1 µM each time.

Turning to `Cc1c(C2CC2)nc2ccc(-n3ccc(OCc4ccc(C(C)C)cc4)cc3=O)cn12`, the IC50 was found to be 0.41 µM in data set [1] and 0.24 µM in data set [2].

As for `Cc1c(C2CC2)nc2ccc(-n3ccc(OCc4csc(Cl)c4)cc3=O)cn12`, the IC50 in data set [3] amounted to 0.019 µM; in data set [1] it was 0.0077 µM; in data set [2] it was 0.0075 µM.

As to `Cc1c(C2CC2)nc2ccc(-n3ccc4oc(-c5ccc(Cl)cc5)cc4c3=O)cn12`, the IC50 in data set [3] was found to be 0.042 µM; in data set [1], 0.0068 µM; in data set [2] it was 0.011 µM.

Regarding `Cc1oc2ccc(NC(=O)COc3ccc(OC(F)(F)F)cc3)cc2c1C`, the 50% inhibitory concentration (IC50) in data set [1] and in data set [2] was over 1 µM in each case.

For `CCc1nc2ccc(-n3ccc(OCc4ccccc4)cc3=O)cn2c1C`, the 50% inhibitory concentration (IC50) in data set [1] and in data set [2] was 0.12 µM each time.

Turning to `Cc1c(C2CC2)nc2ccc(NC(=O)COc3ccc(OC(F)(F)F)cc3)cn12`, the figures for the half-maximal inhibitory concentration (IC50) in data set [1] and in data set [2] were 0.003 µM and 0.0063 µM, respectively.

As to `Cc1c(C2CC2)nc2ccc(-n3ccc(OCc4ccc(Br)cc4)cc3=O)cn12`, the 50% inhibitory concentration (IC50) in data set [1] is 0.012 µM; in data set [2] it was 0.0093 µM.

On to `Cc1c(C2CC2)nc2ccc(-n3ccc(OCc4ccc(Cl)cn4)cc3=O)cn12`, for which the half-maximal inhibitory concentration (IC50) was determined as 0.024 µM in data set [1] and 0.019 µM in data set [2].

As for `Cc1c(C2CC2)cc2ccc(NC(=O)COc3ccc(OC(F)(F)F)cc3)cn12`, the IC50 in data set [1] and in data set [2] was over 1 µM in each case.

With `Cc1c(C2CC2)nc2ccc(-n3ccc(OCc4ccc(C(F)(F)F)cc4)cc3=O)cn12`, the IC50 in data set [1] turned out to be 0.072 µM; in data set [2] it was 0.082 µM.

Consider `Cc1c(C2CC2)nc2ccc(-n3ncc(OCc4ccc(Cl)cc4)cc3=O)cn12`, for which the IC50 in data set [1] was 0.092 µM; in data set [2], 0.11 µM. This compound registered a pH-dependent lipophilicity (logD) in data set [4] of 3.7.

`Cc1c(C2CC2)nc2ccc(-n3ccc(OCc4cccs4)cc3=O)cn12`: the IC50 in data set [1] came to 0.095 µM; in data set [2], 0.13 µM.

Consider `Cc1nc2ccc(-n3ccc(OCc4ccccc4)cc3=O)cn2c1C`, for which the values for the 50% inhibitory concentration (IC50) in data set [1] and in data set [2] were 0.078 µM and 0.08 µM, respectively.

For `Cc1c(C2CC2)nc2ccc(-n3ccc(OCc4csc(C(F)(F)F)c4)cc3=O)cn12`, the results for the IC50 in data set [1] and in data set [2] were 0.017 µM and 0.015 µM, respectively.

For `Cc1cn(-c2ccc3nc(C4CC4)c(C)n3c2)c(=O)cc1OCc1ccc(Cl)cc1`, the concentration for half-maximal inhibition (IC50) is 0.21 µM in data set [1] and 0.15 µM in data set [2].

For the compound `Cc1c(C2CC2)nc2ccc(-n3ccc4c(c3=O)CCC(c3ccc(Cl)cc3)O4)cn12` (stereo not drawn), the results for the IC50 in data set [1] and in data set [2] were 0.094 µM and 0.062 µM, respectively.

In the case of `COCc1nc2ccc(-n3ccc(OCc4ccc(F)cc4)cc3=O)cn2c1C`, the IC50 in data set [1] and in data set [2] was over 1 µM throughout.

Turning to `Cc1c(C2CC2)nc2ccc(-n3ccc(OCc4ccccc4)cc3=O)cn12`, the IC50 was found to be 0.042 µM in data set [1] and 0.028 µM in data set [2].

Consider `Cc1c(C(=O)N(C)C)nc2ccc(-n3ccc(OCc4ccc(F)cc4)cc3=O)cn12`, for which the IC50 in data set [1] and in data set [2] was over 1 µM throughout.

As to `Cc1c(C2CC2)nc2ccc(-n3ccc(OCc4ccc(F)cc4)cc3=O)cn12`, the IC50 in data set [1] was determined as 0.047 µM; in data set [2] it was 0.028 µM.

Take `Cc1c(C2CC2)nc2ccc(-n3cccc(Oc4ccc(OC(F)(F)F)cc4)c3=O)cn12`: the IC50 stood at 0.27 µM in data set [1] and 0.24 µM in data set [2].

In the case of `Cc1c(C2CC2)nc2ccc(-n3ccc(OCc4cccnc4)cc3=O)cn12`, the 50% inhibitory concentration (IC50) in data set [1] and in data set [2] was over 1 µM in each case.

Turning to `Cc1c(CC#N)nc2ccc(-n3ccc(OCc4ccc(F)cc4)cc3=O)cn12`, the IC50 was found to be 0.18 µM in data set [1] and 0.17 µM in data set [2].

`Cc1c(C2CC2)nc2ccc(-n3ccc(Oc4ccc(OC(F)(F)F)cc4)cc3=O)cn12`: the IC50 in data set [1] is over 1 µM; in data set [2], 0.95 µM.

For `Cc1c(C(=O)C2CC2)nc2ccc(-n3ccc(OCc4ccc(F)cc4)cc3=O)cn12`, the concentration for half-maximal inhibition (IC50) in data set [1] and in data set [2] was over 1 µM in each case.

For the compound `Cc1c(C2CC2)nc2ccc(-n3ccc(OCc4ccc(Cl)cc4)nc3=O)cn12`, the figures for the IC50 in data set [3], in data set [1] and in data set [2] were 0.14 µM, 0.037 µM and 0.03 µM, respectively. The compound also displayed a pH-dependent lipophilicity (logD) in data set [4] of 2.8.

Consider `Cc1c(C2CC2)nc2ccc(-n3ccc(OCc4ccccn4)cc3=O)cn12`, for which the half-maximal inhibitory concentration (IC50) in data set [1] is 0.24 µM; in data set [2] it was 0.15 µM.

`Cc1c(C2CC2)nc2ccc(-n3cnc(OCc4ccc(Cl)cc4)cc3=O)cn12`: the IC50 came out at 0.15 µM in data set [1] and 0.14 µM in data set [2]. Further, the log distribution coefficient (logD) in data set [4] is 2.9.

Consider `Cc1c(C2CC2)nc2ccc(-n3ccc(OCc4ccsc4)cc3=O)cn12`, for which the IC50 was determined as 0.025 µM in data set [1] and 0.054 µM in data set [2].

`Cc1c(C2CC2)nc2ccc(-n3cccc(OCc4ccc(Cl)cc4)c3=O)cn12`: the IC50 was determined as 0.99 µM in data set [1] and 0.65 µM in data set [2].

Take `CC(=O)c1nc2ccc(-n3ccc(OCc4ccc(F)cc4)cc3=O)cn2c1C`: the half-inhibitory concentration (IC50) in data set [1] and in data set [2] was over 1 µM in each case.

Take `Cc1nc2ccc(NC(=O)COc3ccc(OC(F)(F)F)cc3)cn2c1C`: the 50% inhibitory concentration (IC50) in data set [1] is 0.0038 µM; in data set [2], 0.0078 µM.

For `Cc1c(C2CC2)nc2ccc(-n3ccc(OCc4cncnc4)cc3=O)cn12`, the IC50 in data set [1] and in data set [2] was over 1 µM in each case.

By IC50 is commonly meant the midpoint of a concentration-inhibition curve. Read a low IC50 as greater potency. What is called logD is lipophilicity at a set pH, counting ionised and neutral species. A low value points to lower lipophilicity.
